Measured values as given in ChEMBL document CHEMBL5724801, “EUbOPEN Chemogenomics Library - Multiplex” (2024).
Several values for one entry are separate records, joined by “and”; a condition that tells them apart may be missing. Equal values may be shown once.

Each molecule was assayed on Fibroblast (assay: Multiplex assay against human fibroblast). Details: 12 h, 1 µM, compound concentration 1 uM.
Type: toxicity, cell-based
In short: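 Live cells carried four stains from seeding: Hoechst33342, BioTracker Green Microtubule Cytoskeleton Dye, MitoTracker Red and Annexin V Alexa Fluor 680. They were imaged on a CQ1 microscope at 37°C and 5% CO2 after compound addition. Using CellPathfinder machine-learning gating, cells were split into Hoechst high-intensity objects or normal cells, normal cells into healthy, pyknosed or fragmented nuclei, and pyknosed cells into mitotic or apoptotic; tubulin, mitochondrial-mass and membrane-permeability phenotypes are per cents of healthy-nucleus cells.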

Row | Structure (SMILES) | Population Apoptotic (%) | Population Fragmented Nuclei (%) | Population Healthy Nuclei (%) | Population Hoechst High Intensity Objects (%) | Population Mitotic Cells (%) | Population Normal (%) | Population Pyknosed Nuclei (%) | Population Tubulin-Different-Phenotype (%) | Total Cell Count | Population Membrane Permeable-Phenotype (%)
1 | C[C@@H]1CN(Cc2ccc(F)cc2)CCN1C(=O)COc1ccc(Cl)cc1NC(N)=O [BX 471 FREE BASE] | 23% and 38% | 10% and 26% | 73% and 47% | 3% and 7% | 76% and 61% | 96% and 92% | 15% and 26% | 35% and 48% | 138 and 182 | –
2 | N#Cc1c(N)nc(SCc2csc(-c3ccc(Cl)cc3)n2)c(C#N)c1-c1ccc(OCCO)cc1 [CAPADENOSON] | 43% and 27% | – | 80% and 43% | 2% and 1% | 56% and 72% | 97% and 98% | 11% and 25% | 38% and 55% | 139 and 157 | 0% and 5%

Same assay, conditions: 12 h, 1 µM, compound concentration 1 uM

Row | Structure (SMILES) | Population Mitochondria Different-Phenotype (%)
3 | N#Cc1c(N)nc(SCc2csc(-c3ccc(Cl)cc3)n2)c(C#N)c1-c1ccc(OCCO)cc1 [CAPADENOSON] | 10% and 11%

Same assay, conditions: 12 h, 10 µM, compound concentration 10 uM

Row | Structure (SMILES) | Population Apoptotic (%) | Population Fragmented Nuclei (%) | Population Healthy Nuclei (%) | Population Hoechst High Intensity Objects (%) | Population Mitotic Cells (%) | Population Normal (%) | Population Pyknosed Nuclei (%) | Population Tubulin-Different-Phenotype (%) | Total Cell Count | Population Membrane Permeable-Phenotype (%)
4 | C[C@@H]1CN(Cc2ccc(F)cc2)CCN1C(=O)COc1ccc(Cl)cc1NC(N)=O [BX 471 FREE BASE] | 38% and 40% | 27% and 36% | 45% and 27% | 7% and 11% | 61% and 60% | 92% and 88% | 26% and 35% | 81% and 77% | 240 and 126 | –
5 | N#Cc1c(N)nc(SCc2csc(-c3ccc(Cl)cc3)n2)c(C#N)c1-c1ccc(OCCO)cc1 [CAPADENOSON] | 31% and 41% | 23% and 41% | 50% and 29% | 1% and 8% | 68% and 58% | 98% and 91% | 25% and 29% | 80% and 97% | 172 and 128 | 0% and 20%

Same assay, conditions: 12 h, 10 µM, compound concentration 10 uM

Row | Structure (SMILES) | Population Mitochondria Different-Phenotype (%)
6 | N#Cc1c(N)nc(SCc2csc(-c3ccc(Cl)cc3)n2)c(C#N)c1-c1ccc(OCCO)cc1 [CAPADENOSON] | 10% and 14%

Same assay, conditions: 24 h, 1 µM, compound concentration 1 uM

Row | Structure (SMILES) | Population Apoptotic (%) | Population Fragmented Nuclei (%) | Population Healthy Nuclei (%) | Population Hoechst High Intensity Objects (%) | Population Mitotic Cells (%) | Population Normal (%) | Population Pyknosed Nuclei (%) | Population Tubulin-Different-Phenotype (%) | Total Cell Count | Population Membrane Permeable-Phenotype (%)
7 | C[C@@H]1CN(Cc2ccc(F)cc2)CCN1C(=O)COc1ccc(Cl)cc1NC(N)=O [BX 471 FREE BASE] | 52% and 51% | 13% and 20% | 74% and 52% | 0% and 6% | 47% and 48% | 99% and 93% | 11% and 27% | 33% and 52% | 147 and 160 | –
8 | N#Cc1c(N)nc(SCc2csc(-c3ccc(Cl)cc3)n2)c(C#N)c1-c1ccc(OCCO)cc1 [CAPADENOSON] | 72% and 48% | – | 80% and 44% | 1% and 4% | 27% and 51% | 98% and 95% | 8% and 20% | 34% and 71% | 139 and 148 | 0% and 6%

Same assay, conditions: 24 h, 10 µM, compound concentration 10 uM

Row | Structure (SMILES) | Population Apoptotic (%) | Population Fragmented Nuclei (%) | Population Healthy Nuclei (%) | Population Hoechst High Intensity Objects (%) | Population Mitotic Cells (%) | Population Normal (%) | Population Pyknosed Nuclei (%) | Population Tubulin-Different-Phenotype (%) | Total Cell Count | Population Membrane Permeable-Phenotype (%)
9 | C[C@@H]1CN(Cc2ccc(F)cc2)CCN1C(=O)COc1ccc(Cl)cc1NC(N)=O [BX 471 FREE BASE] | 43% and 46% | 28% and 34% | 43% and 36% | 4% and 8% | 56% and 53% | 95% and 91% | 28% and 29% | 75% and 89% | 225 and 118 | –
10 | N#Cc1c(N)nc(SCc2csc(-c3ccc(Cl)cc3)n2)c(C#N)c1-c1ccc(OCCO)cc1 [CAPADENOSON] | 38% and 41% | 26% and 43% | 52% and 28% | 2% and 6% | 61% and 58% | 97% and 93% | 20% and 27% | 67% and 94% | 179 and 131 | 0% and 17%

Same assay, conditions: 24 h, 10 µM, compound concentration 10 uM

Row | Structure (SMILES) | Population Mitochondria Different-Phenotype (%)
11 | N#Cc1c(N)nc(SCc2csc(-c3ccc(Cl)cc3)n2)c(C#N)c1-c1ccc(OCCO)cc1 [CAPADENOSON] | 26% and 25%

Same assay, conditions: 48 h, 1 µM, compound concentration 1 uM

Row | Structure (SMILES) | Population Apoptotic (%) | Population Fragmented Nuclei (%) | Population Healthy Nuclei (%) | Population Hoechst High Intensity Objects (%) | Population Mitotic Cells (%) | Population Normal (%) | Population Pyknosed Nuclei (%) | Population Tubulin-Different-Phenotype (%) | Total Cell Count | Population Membrane Permeable-Phenotype (%)
12 | C[C@@H]1CN(Cc2ccc(F)cc2)CCN1C(=O)COc1ccc(Cl)cc1NC(N)=O [BX 471 FREE BASE] | 55% and 63% | 16% and 31% | 67% and 55% | 5% | 45% and 36% | 94% and 97% | 15% and 13% | 40% and 54% | 138 and 172 | –
13 | N#Cc1c(N)nc(SCc2csc(-c3ccc(Cl)cc3)n2)c(C#N)c1-c1ccc(OCCO)cc1 [CAPADENOSON] | 88% and 69% | 16% and 38% | 77% and 43% | 2% | 11% and 30% | 97% | 6% and 17% | 37% and 60% | 147 and 151 | 0% and 6%

Same assay, conditions: 48 h, 1 µM, compound concentration 1 uM

Row | Structure (SMILES) | Population Mitochondria Different-Phenotype (%)
14 | N#Cc1c(N)nc(SCc2csc(-c3ccc(Cl)cc3)n2)c(C#N)c1-c1ccc(OCCO)cc1 [CAPADENOSON] | 7% and 12%

Same assay, conditions: 48 h, 10 µM, compound concentration 10 uM

Row | Structure (SMILES) | Population Apoptotic (%) | Population Fragmented Nuclei (%) | Population Healthy Nuclei (%) | Population Hoechst High Intensity Objects (%) | Population Mitotic Cells (%) | Population Normal (%) | Population Pyknosed Nuclei (%) | Population Tubulin-Different-Phenotype (%) | Total Cell Count | Population Membrane Permeable-Phenotype (%)
15 | C[C@@H]1CN(Cc2ccc(F)cc2)CCN1C(=O)COc1ccc(Cl)cc1NC(N)=O [BX 471 FREE BASE] | 58% and 41% | 31% and 42% | 49% and 42% | 7% and 6% | 41% and 58% | 92% and 93% | 18% and 14% | 77% and 91% | 234 and 122 | –
16 | N#Cc1c(N)nc(SCc2csc(-c3ccc(Cl)cc3)n2)c(C#N)c1-c1ccc(OCCO)cc1 [CAPADENOSON] | 81% and 36% | 32% and 57% | 53% and 29% | 2% and 0% | – | 97% and 100% | 14% and 13% | 78% and 95% | 187 and 142 | 0% and 11%

Same assay, conditions: 48 h, 10 µM, compound concentration 10 uM

Row | Structure (SMILES) | Population Mitochondria Different-Phenotype (%)
17 | N#Cc1c(N)nc(SCc2csc(-c3ccc(Cl)cc3)n2)c(C#N)c1-c1ccc(OCCO)cc1 [CAPADENOSON] | 32% and 30%
